Laboratory results taken from publication PMC5839514 (MedChemComm, 2017).
Read-outs that look alike come from different tables or passages of the source.

Legend:
[1] = test system: LS174T colon cancer cells; experiment: Cell proliferation assay, LS174T colon cancer cells; format: cell-based; conditions: Table 3
Outline: (§1)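 Cells were kept in RPMI or DMEM with 5% or 10% fetal bovine serum and 1% penicillin/streptomycin. They were plated at 3 × 10^4 cells per well in 12-well plates and treated with DMSO or test compound. After 4 days, cell number and viability were counted on a Vi-Cell viability analyzer. Inhibition is relative to DMSO.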

HT-29 = experiment: Cell proliferation assay, HT-29 colon cancer cells; format: cell-based
Outline: as §1

fibroblast HEL 299 cells = experiment: Cell proliferation assay, normal fibroblast HEL 299 cells; format: cell-based
Outline: (§2)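 Cells were obtained from a university collaborator and grown in RPMI or DMEM with 5% or 10% fetal bovine serum plus 1% penicillin/streptomycin. The medium for each line is not specified. Cells were seeded at 3 × 10^4 per well and treated with test compound or DMSO. After 4 days, cell number and viability were counted on an automated cell viability analyzer.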

lung epithelial BEAS-2B = experiment: Cell proliferation assay, normal lung epithelial BEAS-2B cells; format: cell-based
Outline: as §2

cyclin D1 = experiment: Western blot of cyclin D1 in LS174T cells; format: cell-based; conditions: 300 nM
Outline: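 LS174T colon cancer cells were exposed to test compound at 300 nM. Lysates were immunoblotted with antibodies against cyclin D1, p21Wif1/Cip1 and β-tubulin.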

[2] = test system: cyclin-dependent kinase inhibitor p21^Wif1/Cip1; experiment: Western blot of p21^Wif1/Cip1 in LS174T cells; format: cell-based; conditions: 300 nM
Water solubility = format: physicochemical; conditions: for Water solubility of hydrochloride salt: hydrochloride salts
[3] = test system: LS174T colon cancer cells; conditions: cited from earlier work; for Inhibition of proliferation (%) of LS174T cells: Table 1

SMILES: N.N.[Cl][Pt][Cl] [Cisplatin]
- Percentage inhibition of the proliferation of colon cancer cells ([1]; 1 μM): 24.2±5.6%
- Percentage inhibition of the proliferation of colon cancer cells ([1]; 10 μM): 82.1±1.4%
- Percentage inhibition of the proliferation of colon cancer cells (HT-29; 1 μM): 4.4±5.9%
- Percentage inhibition of the proliferation of colon cancer cells (HT-29; 10 μM): 72.7±3.5%
- Percentage inhibition of the proliferation of normal cells (fibroblast HEL 299 cells; 1 μM): 37.5±4.1%
- Percentage inhibition of the proliferation of normal cells (fibroblast HEL 299 cells; 10 μM): 57.8±0.3%
- Percentage inhibition of the proliferation of normal cells (lung epithelial BEAS-2B; 1 μM): 39.2±14.9%
- Percentage inhibition of the proliferation of normal cells (lung epithelial BEAS-2B; 10 μM): 82.4±0.2%

SMILES: CN(C)c1ncc(C#Cc2c(F)cccc2F)c2ccccc12 [Compound 5mm, 4-((2,6-Difluorophenyl)ethynyl)-N,N-dimethylisoquinolin-1-amine]
- Effect on cyclin D1 (western blot) (cyclin D1): inhibited cyclin D1
- Effect on p21^Wif1/Cip1 (western blot) [2]: induced cyclin-dependent kinase inhibitor p21^Wif1/Cip1

SMILES: CN(C)c1ccc(C#Cc2c(F)cccc2F)cc1 [Compound 2, 4-((2,6-difluorophenyl)ethynyl)-N,N-dimethylaniline]
- Effect on cyclin D1 (western blot) (cyclin D1): inhibited cyclin D1
- Effect on p21^Wif1/Cip1 (western blot) [2]: induced cyclin-dependent kinase inhibitor p21^Wif1/Cip1
- Water solubility (Water solubility; parent compound): sparingly water-soluble
- Inhibition of cell proliferation (%) of colon cancer LS174T cells ([3]; 30 nM, Table 2): 57±1.2%
- Inhibition of proliferation (%) of LS174T cells ([3]; 100 nM): 85.2±0.5%
- Inhibition of proliferation (%) of LS174T cells ([3]; 1 μM): 99.5±0.1%

SMILES: CN(C)c1ncc(C#Cc2c(F)cccc2F)c2ncccc12 [Compound 5pp, 8-((2,6-Difluorophenyl)ethynyl)-N,N-dimethyl-1,6-naphthyridin-5-amine]
- Water solubility of hydrochloride salt (Water solubility): completely water-soluble

SMILES: CNc1ncc(C#Cc2c(F)cccc2F)c2ccccc12 [Compound 5nn, 4-((2,6-Difluorophenyl)ethynyl)-N-methylisoquinolin-1-amine]
- Effect on cyclin D1 (western blot) (cyclin D1): inhibited cyclin D1
- Effect on p21^Wif1/Cip1 (western blot) [2]: induced cyclin-dependent kinase inhibitor p21^Wif1/Cip1

SMILES: CN1CCN(c2ncc(C#Cc3c(F)cccc3F)c3ccccc23)CC1.Cl [Compound 5oo, 4-((2,6-Difluorophenyl)ethynyl)-1-(4-methylpiperazin-1-yl)isoquinoline]
- Water solubility of hydrochloride salt (Water solubility): completely water-soluble
